The values that follow come from ChEMBL document CHEMBL4665889, “Design, Synthesis, and Pharmacological Characterization of a Neutral, Non-Prodrug Thrombin Inhibitor with Good Oral Pharmacokinetics” (J Med Chem, 2020).

Data set [1] has as its target Trypsin (Homo sapiens) (UniProt P07477+P07478+P35030). Nature of the data set: Inhibition of purified human plasma trypsin up to 20 uM using Boc-Ile-Glu-Gly-Arg-AMC substrate incubated for 30 mins by fluorescence based assay. The conditions noted are these: dose microM <=20, time 30.0 min. The class given is protein assay. In outline: (§1)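 Final levels: thrombin 0.02 nM; FXa 1.3 nM; FXIa 0.15 nM; plasmin 1.2 nM (substrate 50 μM); tPA 2 nM; kallikrein 0.2 nM; trypsin 0.1 nM; other AMC substrates 5 μM. FVIIa 0.5 pM coupled with tissue factor, factor X 12 nM, FXa substrate 50 μM.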

In data set [2] the target is Plasma kallikrein (Homo sapiens) (UniProt P03952). Nature of the data set: Inhibition of purified human plasma kallikrein up to 20 uM using H-Pro-Phe-Arg-AMC substrate incubated for 30 mins by fluorescence based assay. The conditions noted are these: dose microM <=20, time 30.0 min. In outline:
as §1

Data set [3] addresses Tissue-type plasminogen activator (Homo sapiens) (UniProt P00750). Briefly: Inhibition of purified human plasma tPA up to 20 uM using CH3SO2-DPhe-Gly-Arg-AMC substrate incubated for 30 mins by fluorescence based assay. The note with it: dose microM <=20, time 30.0 min. In outline: as §1
A short description of data set [4]: Inhibition of thrombin in dog plasma. The conditions noted are these: Canis lupus familiaris. The class given is cell-free.
A short description of data set [5]: Volume of distribution at steady state in Wistar Hannover rat at 0.3 to 0.5 mg/kg, iv by LC-MS/MS analysis. The conditions noted are these: in vivo, dose 0.3-0.5 mg/kg, time <=24 hrs, read-out: Vdss. It is filed as ADME, organism-based. In outline: (§2)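 Male Wistar Hannover rats, catheterized under isoflurane; one day later iv injection into lateral tail vein at 0.3 to 0.5 mg/kg in plasma containing 2% DMSO. Blood sampled via catheter from 0.033 to 24 h. Plasma precipitated with acetonitrile, analysed by LC-MS/MS (10 mM ammonium acetate pH 3.0/acetonitrile gradient). PK parameters calculated from plasma concentrations.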

Data set [6] is described as follows: Oral bioavailability in Wistar Hannover rat at 1 mg/kg by LC-MS/MS analysis. It is filed as ADME, organism-based. The note with it: in vivo, time <=24 hrs. In outline:
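Catheterized male Wistar Hannover rats dosed by gavage at 1 mg/kg in 10% ethanol/40% PEG/50% water. Blood taken via catheter at 0.083 to 24 h. Plasma precipitated with acetonitrile and analysed by LC-MS/MS. Bioavailability derived against iv dosing at 0.3 to 0.5 mg/kg.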

Data set [7] is described as follows: AUC/dose in Wistar Hannover rat at 0.3 to 0.5 mg/kg, iv by LC-MS/MS analysis. The class given is ADME, organism-based. The note with it: in vivo, dose 0.3-0.5 mg/kg, time <=24 hrs. In outline:
as §2

A short description of data set [8]: Protein binding in rat plasma. It is filed as ADME, cell-free. The note with it: read-out: PPB (converted).
For data set [9], the target named is T1, Nuclear receptor subfamily 1 group I member 2 (Homo sapiens, UniProt O75469).
T1 sequence (O75469 whole entry): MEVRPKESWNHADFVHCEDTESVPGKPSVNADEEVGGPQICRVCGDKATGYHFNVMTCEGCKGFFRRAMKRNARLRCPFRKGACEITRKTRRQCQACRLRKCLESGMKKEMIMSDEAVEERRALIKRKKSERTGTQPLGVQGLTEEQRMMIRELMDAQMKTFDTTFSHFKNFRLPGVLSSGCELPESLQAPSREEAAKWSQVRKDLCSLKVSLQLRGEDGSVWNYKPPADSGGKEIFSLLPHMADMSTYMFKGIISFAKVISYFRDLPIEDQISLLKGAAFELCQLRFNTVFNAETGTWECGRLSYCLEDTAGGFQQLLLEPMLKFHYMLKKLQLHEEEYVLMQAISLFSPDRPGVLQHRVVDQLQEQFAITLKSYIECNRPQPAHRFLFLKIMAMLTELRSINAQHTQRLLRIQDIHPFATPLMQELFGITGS
Nature of the data set: Activation of human PXR human hepatocytes assessed as induction of CYP3A4 mRNA expression incubated for 48 hrs by qPCR analysis. The class given is ADME, tissue-based, Hepatocyte. In outline:
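Human hepatocytes in collagen sandwich, cultured 1 d, then treated with eight 1:3 serial concentrations for 2 consecutive days with daily media change. mRNA isolated on magnetic beads, reverse transcribed, and quantified by TaqMan qRT-PCR against actin/tubulin. Fold induction over vehicle by ΔΔCt; NOEL reported.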
On the technique in general: In qPCR the cycle at which signal appears reflects the starting amount.

Data set [10] deals with Coagulation factor XI (Homo sapiens) (UniProt P03951). Nature of the data set: Inhibition of purified human plasma factor-11a up to 20 uM using Boc-Glu(OBzl)-Ala-Arg-AMC substrate incubated for 30 mins by fluorescence based assay. The note with it: dose microM <=20, time 30.0 min. In outline:
as §1

Data set [11] has as its target Coagulation factor X (Homo sapiens) (UniProt P00742). Briefly: Inhibition of purified human plasma factor-10a up to 20 uM using Boc-Ile-Glu-Gly-Arg-AMC substrate incubated for 30 mins by fluorescence based assay. The conditions noted are these: dose microM <=20, time 30.0 min. In outline:
as §1

Data set [12] is described as follows: Protein binding in human plasma. The class given is ADME, cell-free. The note with it: read-out: PPB (converted).

Active and inactive are the calls of the source. The rule behind the calls is not given here.

Coagulation factor XI (Homo sapiens), sequence (P03951 19-387 limits assumed): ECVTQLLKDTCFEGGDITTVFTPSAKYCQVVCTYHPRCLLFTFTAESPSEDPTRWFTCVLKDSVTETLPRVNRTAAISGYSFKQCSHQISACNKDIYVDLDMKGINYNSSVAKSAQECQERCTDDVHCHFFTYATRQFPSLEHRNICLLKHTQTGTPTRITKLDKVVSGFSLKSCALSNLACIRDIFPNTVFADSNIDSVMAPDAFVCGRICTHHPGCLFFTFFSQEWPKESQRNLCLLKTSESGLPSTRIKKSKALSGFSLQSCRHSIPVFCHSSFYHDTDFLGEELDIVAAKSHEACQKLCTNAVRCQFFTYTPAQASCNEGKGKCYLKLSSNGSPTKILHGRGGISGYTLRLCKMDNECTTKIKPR
Coagulation factor XI (Homo sapiens), sequence (P03951 388-625 limits assumed): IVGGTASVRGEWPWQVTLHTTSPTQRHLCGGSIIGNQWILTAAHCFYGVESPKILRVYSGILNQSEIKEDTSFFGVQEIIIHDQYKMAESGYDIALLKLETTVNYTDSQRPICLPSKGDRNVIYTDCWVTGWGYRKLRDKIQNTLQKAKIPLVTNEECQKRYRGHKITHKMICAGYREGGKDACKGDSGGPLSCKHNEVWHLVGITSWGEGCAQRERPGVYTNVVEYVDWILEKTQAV
Coagulation factor X (Homo sapiens), sequence (P00742 41-179 limits assumed): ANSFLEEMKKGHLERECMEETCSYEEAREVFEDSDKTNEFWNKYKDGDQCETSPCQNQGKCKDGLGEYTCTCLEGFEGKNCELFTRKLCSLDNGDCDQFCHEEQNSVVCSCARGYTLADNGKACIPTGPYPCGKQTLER
Coagulation factor X (Homo sapiens), sequence (P00742 235-488 limits assumed): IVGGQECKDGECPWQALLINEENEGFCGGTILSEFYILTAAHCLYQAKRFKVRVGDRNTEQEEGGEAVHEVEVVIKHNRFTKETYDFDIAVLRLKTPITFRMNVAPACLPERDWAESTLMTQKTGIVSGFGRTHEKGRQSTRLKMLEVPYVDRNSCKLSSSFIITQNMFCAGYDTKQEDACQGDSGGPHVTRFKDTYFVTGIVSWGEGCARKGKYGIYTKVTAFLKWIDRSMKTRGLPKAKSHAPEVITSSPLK
Plasma kallikrein (Homo sapiens), sequence (P03952 20-390 limits assumed): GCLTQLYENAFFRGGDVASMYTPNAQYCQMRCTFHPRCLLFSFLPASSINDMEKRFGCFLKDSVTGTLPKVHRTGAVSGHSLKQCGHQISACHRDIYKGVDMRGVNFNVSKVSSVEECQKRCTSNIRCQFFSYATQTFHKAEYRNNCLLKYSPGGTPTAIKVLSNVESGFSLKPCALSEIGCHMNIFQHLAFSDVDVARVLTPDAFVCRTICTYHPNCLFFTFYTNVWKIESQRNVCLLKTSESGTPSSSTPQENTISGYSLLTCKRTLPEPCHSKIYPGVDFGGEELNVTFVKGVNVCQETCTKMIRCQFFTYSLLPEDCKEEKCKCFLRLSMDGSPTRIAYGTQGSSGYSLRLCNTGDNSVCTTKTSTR
Plasma kallikrein (Homo sapiens), sequence (P03952 391-638 limits assumed): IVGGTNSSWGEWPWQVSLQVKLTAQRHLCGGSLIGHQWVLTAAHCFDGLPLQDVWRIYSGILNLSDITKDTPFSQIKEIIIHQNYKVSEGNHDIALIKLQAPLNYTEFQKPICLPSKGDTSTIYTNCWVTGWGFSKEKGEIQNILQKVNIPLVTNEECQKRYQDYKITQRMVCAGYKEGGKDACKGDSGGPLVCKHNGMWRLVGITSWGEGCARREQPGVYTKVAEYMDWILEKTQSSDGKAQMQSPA
Tissue-type plasminogen activator (Homo sapiens), sequence (P00750 36-562 limits assumed): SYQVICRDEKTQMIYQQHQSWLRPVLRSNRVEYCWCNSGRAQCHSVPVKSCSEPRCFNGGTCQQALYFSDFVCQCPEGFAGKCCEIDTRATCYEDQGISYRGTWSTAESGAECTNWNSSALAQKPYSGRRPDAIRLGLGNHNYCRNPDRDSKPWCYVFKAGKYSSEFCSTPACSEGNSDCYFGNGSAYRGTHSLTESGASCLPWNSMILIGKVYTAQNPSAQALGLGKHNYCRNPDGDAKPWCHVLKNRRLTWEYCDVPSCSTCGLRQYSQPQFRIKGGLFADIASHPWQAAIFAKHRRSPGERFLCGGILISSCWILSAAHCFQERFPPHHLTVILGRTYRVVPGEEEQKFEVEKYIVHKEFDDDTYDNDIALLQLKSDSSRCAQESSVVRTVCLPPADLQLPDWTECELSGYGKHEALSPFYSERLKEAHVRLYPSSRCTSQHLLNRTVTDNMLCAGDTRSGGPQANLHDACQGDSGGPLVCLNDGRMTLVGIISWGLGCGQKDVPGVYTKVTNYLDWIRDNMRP

The term IC50 denotes the concentration that inhibits the measured activity by half. Read a low IC50 as greater potency. One may read the bioavailability as dose-corrected exposure relative to a reference, in per cent. The low end stands for little systemic uptake, the high end for much systemic uptake. The term NOAEL denotes the highest dose or exposure tested at which no adverse effect was seen. On to `COc1cc(C(=O)N2C[C@H](C)OC[C@@H]2CCO)cc2nc(N[C@H](CF)c3cccc(Cl)c3)oc12`, for which the inhibition entry in data set [1], in [2], in data set [3], in data set [10] and in [11] was “inactive” throughout. In [4], this molecule came in with an IC50 of 6.5 nM. Besides, the Vd in data set [5] was determined as 3.5 L/kg. In addition, in [6], the bioavailability was 38%. The molecule also yielded an AUC/dose in data set [7] of 0.34 kg·h/L. Also, the fraction unbound in [8] and in data set [12] was 0.22 in each case. Moreover, the no-observed-adverse-effect level (NOAEL) in data set [9] was more than 10000 ng/mL.
